Tests used:
[1] = target: T1, Leukotriene B4 receptor 1 (Homo sapiens, UniProt Q15722); assay: Relative potency against LTB4 receptor was determined
[2] = target: T1, Leukotriene B4 receptor 1; assay: Inhibition of specific binding of LTB4 ( 0.1 nM) to receptors on intact human neutrophils
Outline: (§1)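 Intact human neutrophils from heparinized venous blood of normal volunteers, isolated by Ficoll-Hypaque centrifugation, dextran 70 sedimentation and hypotonic lysis (≥90% neutrophils, ≥90% viable). Cells at 2 × 10⁷/mL in Ca/Mg-free Hanks' with 0.1% ovalbumin, [³H]LTB₄ final 0.1 nM, compound in DMSO (final 1.9%). Incubation 10 min at 4 °C, harvest, scintillation counting. Nonspecific binding from 10 000-fold excess unlabeled LTB₄. Triplicate tubes.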

[3] = target: T1, Leukotriene B4 receptor 1; assay: Inhibition of binding of [3H]LTB4 to receptor […]
Outline: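 Intact human neutrophils isolated from heparinized blood of normal volunteers (Ficoll-Hypaque, dextran sedimentation, hypotonic lysis) were suspended at 2 × 10⁷ cells/mL in Ca/Mg-free HBSS with 0.1% ovalbumin. Tubes held 0.1 nM final [³H]LTB₄ and compound in DMSO (1.9% final), ran 10 min at 4 °C, then were harvested for scintillation counting. Triplicate tubes; nonspecific binding set with 10 000-fold unlabeled LTB₄.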

Homo sapiens [4] = organism: Homo sapiens; assay: Inhibition of LTB-4 induced chemotaxis of human neutrophils; format: functional
Homo sapiens [5] = organism: Homo sapiens; assay: The antagonist activity measured as blockade of the FMLP reaction in neutrophils; format: functional
Outline: (§2)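 Luminol-dependent chemiluminescence of human neutrophils (1 × 10⁷/mL) in Ca/Mg-free Dulbecco's PBS, pH 7.4, with cytochalasin B, stirred at 900 rpm and 37 °C in an aggregometer. Antagonist was added at 2 min, then Ca²⁺/Mg²⁺. After 1 min, luminol and agonist (LTB₄ or FMLP, 30 nM) were added and the maximum response recorded. Cells from five individuals.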

Homo sapiens [6] = organism: Homo sapiens; assay: Inhibition of luminol-dependent chemiluminescence induced by stimulating the neutrophil cells with FMLP (N-formyl-L-methionyl-L-leucyl-l-phenylalanine); format: functional, cell-based; outline: as §2
Homo sapiens [7] = organism: Homo sapiens; assay: Inhibition of luminol-dependent chemiluminescence induced by stimulating the neutrophil cells with LTB4.; format: functional, cell-based; outline: as §2
Homo sapiens [8] = organism: Homo sapiens; assay: LTB4-induced chemotaxis of the human neutrophils; format: functional
[9] = target: T1, Leukotriene B4 receptor 1; assay: Inhibition constant against binding of [3H]LTB4 to human neutrophils; outline: as §1
Homo sapiens [10] = organism: Homo sapiens; assay: The activity of suppression of the FMLP-mediated response; format: functional; outline: as §2

T1 sequence (Q15722 whole entry): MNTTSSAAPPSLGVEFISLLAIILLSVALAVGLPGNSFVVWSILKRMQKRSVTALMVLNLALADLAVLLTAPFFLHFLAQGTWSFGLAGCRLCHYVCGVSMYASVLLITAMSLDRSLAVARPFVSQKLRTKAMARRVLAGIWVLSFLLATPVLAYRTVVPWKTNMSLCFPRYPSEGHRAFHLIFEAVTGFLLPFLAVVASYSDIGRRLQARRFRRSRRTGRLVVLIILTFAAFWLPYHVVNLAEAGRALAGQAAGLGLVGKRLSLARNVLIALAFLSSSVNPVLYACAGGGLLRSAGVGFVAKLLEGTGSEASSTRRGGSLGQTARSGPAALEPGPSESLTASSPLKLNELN

Compound | Relative potency [1] | IC50 [2] [µM] | other results
CCCCCCCCCCOc1cc2oc3ccc(C(=O)O)cc3c(=O)c2cc1CCC(=O)O | 2.5 | 0.832 | 
CCCCCCCCCCOc1ccc(C(=O)c2cccc(C(=O)O)c2)cc1CCC(=O)O | 10 | 0.21 | 
CCCCCCCCCCOc1ccc2c(=O)c3cccc(C(=O)O)c3oc2c1CCC(=O)O | 1 | 2.1 | 
CCCCCCCCCCOc1cc2oc3c(C(=O)O)cccc3c(=O)c2cc1CCC(=O)O | 1.2 | 1.77 | 
COc1ccc(/C=C/CCCCOc2ccc(C(=O)c3cccc(C(=O)O)c3)cc2CCC(=O)O)cc1 |  |  | IC50 [3]: 0.0019 µM

The remaining compounds from weak to strong by IC50 [2], led by results:

Relative potency [1] | IC50 [2] [µM] | Compound | other results
49 | 0.043 | CCCCCCCCCCOc1ccc2c(=O)c3cc(C(=O)O)ccc3oc2c1CCC(=O)O | IC50 (Homo sapiens [4]): 7.9 µM; IC50 (Homo sapiens [5]): 1.21 µM; IC50 (Homo sapiens [6]): 0.734 µM; IC50 (Homo sapiens [7]): 0.342 µM
338 | 0.0062 | COc1ccc(/C=C/CCCCOc2ccc3c(=O)c4cc(C(=O)O)ccc4oc3c2CCC(=O)O)cc1 | IC50 (Homo sapiens [8]): 0.899 µM; Ki [9]: 0.0059 µM; IC50 (Homo sapiens [6]): 1.6 µM; IC50 (Homo sapiens [7]): 0.055 µM; IC50 (Homo sapiens [10]): 2.17 µM

From ChEMBL document CHEMBL1126712, “Design, synthesis, and pharmacological evaluation of potent xanthone dicarboxylic acid leukotriene B4 receptor antagonists” (J Med Chem, 1993)
